These results are taken from PMC4207537 (Journal of Medicinal Chemistry, 2014).

One experiment addresses E. coli topoisomerase IV (Escherichia coli, UniProt P0AFI2+P20083). The experiment can be described thus: E. coli topoisomerase IV decatenation assay. Type of experiment: biochemical.
In experiment [1] the test system is S. aureus Newman. The experiment can be described thus: Macromolecular synthesis. Type of experiment: cell-based, Staphylococcus aureus. As to conditions: 4× MIC.
For another experiment, the system named is M. tuberculosis (H37Rv). Briefly: MIC, microbroth dilution, M. tuberculosis. Type of experiment: cell-based. As to conditions: Mycobacterium tuberculosis, read-out: MIC M. tuberculosis (H37Rv). A general note: Broth dilution looks for growth in wells or tubes with falling amounts of substance.
Experiment [2] deals with Mycobacterium tuberculosis MurE ligase. As to conditions: read-out: MurE ligase IC50; ATP-dependent MurE ligase; cited from earlier work.
Experiment [3] has as its system multidrug-resistant (MDR) strains of clinically relevant Staphylococcus aureus. As to conditions: natural olympicin A; cited from earlier work.
Experiment [4] has as its system S. aureus Newman. Briefly: Membrane potential, DiOC2. Format: cell-based, Staphylococcus aureus. As to conditions: DiOC2(3); up to 4× MIC. An outline of the steps: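 Flow cytometry with the membrane-potential probe DiOC2(3) on S. aureus Newman grown in Mueller–Hinton II to OD600nm ≈ 0.3 and exposed to test compound. CCCP served as positive control and vancomycin as negative control. Three biological replicates were run.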

The next experiment deals with T1, E. coli topoisomerase I (Escherichia coli, UniProt P06612).
T1 sequence (P06612 1-865): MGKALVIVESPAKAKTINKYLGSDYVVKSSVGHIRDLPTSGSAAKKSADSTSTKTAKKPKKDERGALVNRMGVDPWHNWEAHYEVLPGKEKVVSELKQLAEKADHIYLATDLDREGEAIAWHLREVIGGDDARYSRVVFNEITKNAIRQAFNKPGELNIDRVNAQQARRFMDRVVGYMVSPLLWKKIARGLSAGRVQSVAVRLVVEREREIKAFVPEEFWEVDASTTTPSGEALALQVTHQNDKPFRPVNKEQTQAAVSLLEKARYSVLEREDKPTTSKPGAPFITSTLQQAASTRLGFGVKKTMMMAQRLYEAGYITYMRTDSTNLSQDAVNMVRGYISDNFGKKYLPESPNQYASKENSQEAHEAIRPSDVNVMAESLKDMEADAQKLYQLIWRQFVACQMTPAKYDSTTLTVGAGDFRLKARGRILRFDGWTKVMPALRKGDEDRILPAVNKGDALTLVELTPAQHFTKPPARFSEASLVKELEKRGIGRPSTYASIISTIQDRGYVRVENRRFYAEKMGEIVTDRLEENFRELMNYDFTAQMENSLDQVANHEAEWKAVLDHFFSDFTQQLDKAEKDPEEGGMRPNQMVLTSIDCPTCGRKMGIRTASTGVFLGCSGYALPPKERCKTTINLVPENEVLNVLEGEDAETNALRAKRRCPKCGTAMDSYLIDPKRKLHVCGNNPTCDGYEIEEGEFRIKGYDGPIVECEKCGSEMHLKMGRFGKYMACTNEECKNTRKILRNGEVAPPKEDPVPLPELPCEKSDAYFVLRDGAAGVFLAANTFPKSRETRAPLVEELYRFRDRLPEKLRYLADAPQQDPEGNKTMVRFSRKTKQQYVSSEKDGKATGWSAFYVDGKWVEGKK
Briefly: Relaxation activity of E. coli topoisomerase I. Type of experiment: biochemical.

The subject of the next experiment is Clostridium difficile. As to conditions: synthetic olympicin A; cited from earlier work.
For the next experiment, the system named is E. faecalis (ATCC 33186). Briefly: microbe, parasite or virus in culture. Type of experiment: cell-based. As to conditions: Enterococcus faecalis, ATCC33186, read-out: MIC E. faecalis (ATCC 33186).
In experiment [5] the test system is S. aureus Newman. Briefly: Time kill experiments. Type of experiment: cell-based, Staphylococcus aureus. As to conditions: for type of killing (bactericidal / bacteriostatic): time kill, up to 24 h.
Experiment [6] has as its system S. aureus Newman. The experiment can be described thus: Selection of spontaneous mutants. Type of experiment: cell-based, Staphylococcus aureus. As to conditions: concentrations between 1× and 4× MIC.
The test system of experiment [7] is Gram-positive bacteria tested (E. faecalis, MSSA, and MRSA). The experiment can be described thus: MIC range over the Gram-positive bacteria tested. As to conditions: range over E. faecalis and S. aureus (MSSA, MRSA) strains. Type of experiment: cell-based, Enterococcus faecalis, Staphylococcus aureus.
For experiment [8], the system named is S. aureus Newman. The experiment can be described thus: microbe, parasite or virus in culture. Type of experiment: cell-based. As to conditions: Staphylococcus aureus, read-out: MIC against S. aureus Newman.

In brackets after ≈: the same amount, converted by molar mass.

Chain of E. coli topoisomerase IV (P0AFI2 whole entry): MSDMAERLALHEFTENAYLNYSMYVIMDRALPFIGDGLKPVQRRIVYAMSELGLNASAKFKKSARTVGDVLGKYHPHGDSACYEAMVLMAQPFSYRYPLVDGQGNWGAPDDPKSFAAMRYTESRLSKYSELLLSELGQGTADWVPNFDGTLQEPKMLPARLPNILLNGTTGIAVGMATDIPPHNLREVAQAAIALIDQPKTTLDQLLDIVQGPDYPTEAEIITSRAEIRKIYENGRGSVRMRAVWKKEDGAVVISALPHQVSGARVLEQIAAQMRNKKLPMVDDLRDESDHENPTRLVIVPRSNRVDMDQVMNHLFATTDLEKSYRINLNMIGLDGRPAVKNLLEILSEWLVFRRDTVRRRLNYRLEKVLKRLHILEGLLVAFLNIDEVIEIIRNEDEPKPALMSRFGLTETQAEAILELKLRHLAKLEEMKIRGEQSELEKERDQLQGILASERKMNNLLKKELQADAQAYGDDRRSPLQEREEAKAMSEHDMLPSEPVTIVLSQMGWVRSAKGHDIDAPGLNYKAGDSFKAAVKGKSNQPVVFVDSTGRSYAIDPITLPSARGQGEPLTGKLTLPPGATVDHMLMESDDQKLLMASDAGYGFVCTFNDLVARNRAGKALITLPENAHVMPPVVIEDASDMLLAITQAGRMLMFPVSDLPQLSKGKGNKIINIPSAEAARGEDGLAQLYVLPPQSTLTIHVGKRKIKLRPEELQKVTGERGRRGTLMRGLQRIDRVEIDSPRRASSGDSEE
Chain of E. coli topoisomerase IV (P20083 whole entry): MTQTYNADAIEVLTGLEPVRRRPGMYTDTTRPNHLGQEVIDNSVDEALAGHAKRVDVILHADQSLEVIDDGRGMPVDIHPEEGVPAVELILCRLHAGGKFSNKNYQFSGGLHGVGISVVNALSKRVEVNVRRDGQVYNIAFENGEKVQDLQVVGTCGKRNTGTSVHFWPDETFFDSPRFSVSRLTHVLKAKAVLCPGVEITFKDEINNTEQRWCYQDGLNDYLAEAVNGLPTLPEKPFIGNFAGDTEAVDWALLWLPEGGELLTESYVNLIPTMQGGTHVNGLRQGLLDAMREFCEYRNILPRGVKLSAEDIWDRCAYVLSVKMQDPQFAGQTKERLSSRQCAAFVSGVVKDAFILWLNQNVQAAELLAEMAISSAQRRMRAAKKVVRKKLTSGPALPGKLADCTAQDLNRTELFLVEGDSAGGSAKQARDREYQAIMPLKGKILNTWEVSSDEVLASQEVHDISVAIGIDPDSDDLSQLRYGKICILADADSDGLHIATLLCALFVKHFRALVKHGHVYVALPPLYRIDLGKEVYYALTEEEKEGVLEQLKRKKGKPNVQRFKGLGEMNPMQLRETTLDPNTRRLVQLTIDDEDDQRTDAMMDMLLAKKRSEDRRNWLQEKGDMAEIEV

Usually IC50 stands for the concentration that gives 50% inhibition. `CC[C@H](C)C(=O)c1c(O)cc(O)cc1OC/C=C(\C)CCC=C(C)C` [Compound 2a, (S,E)-1-(2-((3,7-Dimethylocta-2,6-dien-1-yl)oxy)-4,6-dihydroxyphenyl)-2-methylbutan-1-one]: the 50% inhibitory concentration (IC50) on E. coli topoisomerase IV is 30 to 60 µM; in experiment [2] it was 75 µM; against E. coli topoisomerase I, more than 500 µM. The “effect on macromolecular synthesis (DNA, RNA, protein)” value (from here on “effect on macromolecular synthesis”) in the experiment on S. aureus Newman [1] was “Several key biosynthetic processes were simultaneously inhibited”. Also, in the experiment with M. tuberculosis (H37Rv), the MIC stood at 200 µg/mL (≈ 577 µM). Besides, in experiment [3], the “MIC against a panel of MDR S. aureus strains” value is 0.5 to 1 µg/mL. Moreover, the “previously reported anti S. aureus activity (MIC)” value in experiment [3] was 0.5 to 1 µg/mL. In the experiment with S. aureus Newman [4], the “effect on membrane potential” value is listed as “dissipated the membrane potential”. Besides, in the experiment on Clostridium difficile, the “MIC against Clostridium difficile” value was 1 to 2 µg/mL.
For `CCC(C)C(=O)c1c(O)cc(O)cc1OC/C=C(\C)CCC=C(C)C` (stereo not drawn) [Compound 2b, (E)-1-(2-((3,7-Dimethylocta-2,6-dien-1-yl)oxy)-4,6-dihydroxyphenyl)-2-methylbutan-1-one], the MIC with E. faecalis (ATCC 33186) came to 1.56 µg/mL (≈ 4.5 µM).
With `CCCCCCCCOc1cc(O)cc(O)c1C(=O)C(C)CC` (stereo not drawn) [Compound 2e, 1-(2,4-Dihydroxy-6-(octyloxy)phenyl)-2-methylbutan-1-one], the concentration for half-maximal inhibition (IC50) on E. coli topoisomerase IV was 30 to 60 µM; on E. coli topoisomerase I it was more than 500 µM.
For the compound `CC1(C)C2CC=C(/C=C/C(=O)c3ccc(O)cc3O)C1C2` (stereo not drawn) [Compound 3g, (E)-1-(2,4-Dihydroxyphenyl)-3-(6,6-dimethylbicyclo[3.1.1]hept-2-en-2-yl)prop-2-en-1-one], the “time required to achieve a 3 log reduction in cells” value with S. aureus Newman [5] (at its MIC (1×)) is recorded as “up to 24 h”. Besides, in the experiment with S. aureus Newman [5], the “type of killing (bactericidal / bacteriostatic)” value was “concentration-dependent killing”. Also, the figures for the IC50 against E. coli topoisomerase IV and against E. coli topoisomerase I were 60 to 120 µM and more than 500 µM, respectively. For the same compound, in the experiment with S. aureus Newman [1], the “effect on macromolecular synthesis” value is listed as “Several key biosynthetic processes were simultaneously inhibited”. Besides, the “frequency of spontaneous mutants” value in the experiment on S. aureus Newman [6] is on record as “could not be selected”. For the same compound, the “effect on membrane potential” value with S. aureus Newman [4] is reported as “dissipated the membrane potential”.
As for `CC1(C)C2CC=C(C3CC(=O)c4ccc(O)cc4O3)C1C2` (stereo not drawn) [Compound 3j, 2-(6,6-Dimethylbicyclo[3.1.1]hept-2-en-2-yl)-7-hydroxychroman-4-one], the “MIC range against Gram-positive bacteria tested” value in experiment [7] was “largely inactive”.
On the same count and under the same terms, next, `CC(C)=CCCC(C)CC1CC(=O)c2c(O)cccc2O1` (stereo not drawn) [Compound 3l, 2-(2,6-Dimethylhept-5-en-1-yl)-5-hydroxychroman-4-one]: “not active”.
Consider `CCCCCCCC1CC(=O)c2c(O)cc(O)cc2O1` (stereo not drawn) [Compound 5f, 2-Heptyl-5,7-dihydroxychroman-4-one], for which the IC50 at E. coli topoisomerase IV is 120 to 250 µM; against E. coli topoisomerase I, more than 500 µM.
As for `CC(C)=CCCC(C)CC1CC(=O)c2c(O)cc(O)cc2O1` (stereo not drawn) [Compound 5j, 2-(2,6-Dimethylhept-5-en-1-yl)-5,7-dihydroxychroman-4-one], the “effect on macromolecular synthesis” value in the experiment on S. aureus Newman [1] is recorded as “Several key biosynthetic processes were simultaneously inhibited”. For the same compound, the “frequency of spontaneous mutants” value with S. aureus Newman [6] is given as “could not be selected”. Besides, in the experiment with S. aureus Newman [4], the “effect on membrane potential” value is on record as “dissipated the membrane potential”.
For `C=CCOc1ccccc1/C=C/C(=O)c1ccc(O)cc1O` [Compound 8a, (E)-3-(2-(Allyloxy)phenyl)-1-(2,4-dihydroxyphenyl)prop-2-en-1-one], in the experiment with S. aureus Newman [5], the “type of killing (bactericidal / bacteriostatic)” value is reported as “rapidly bactericidal”. Moreover, the IC50 is 250 to 500 µM against E. coli topoisomerase IV and more than 500 µM on E. coli topoisomerase I. Moreover, the “effect on macromolecular synthesis” value with S. aureus Newman [1] is reported as “Several key biosynthetic processes were simultaneously inhibited”. Moreover, in the experiment with S. aureus Newman [6], the “frequency of spontaneous mutants” value is “could not be selected”.
As to `CCCCCCOc1ccccc1/C=C/C(=O)c1ccc(O)cc1O` [Compound 8b, (E)-1-(2,4-Dihydroxyphenyl)-3-(2-(hexyloxy)phenyl)prop-2-en-1-one], the IC50 at E. coli topoisomerase IV is 60 to 120 µM; against E. coli topoisomerase I, more than 500 µM.
Take `O=C(/C=C/c1ccc(N2CCCCC2)cc1)c1ccc(O)cc1O` [Compound 8d, (E)-1-(2,4-Dihydroxyphenyl)-3-(4-(piperidin-1-yl)phenyl)prop-2-en-1-one]: the “type of killing (bactericidal / bacteriostatic)” value in the experiment with S. aureus Newman [5] is “entirely bacteriostatic”. For the same compound, the figures for the IC50 against E. coli topoisomerase IV and at E. coli topoisomerase I were 500 to 1000 µM and more than 500 µM, respectively. Moreover, in the experiment with S. aureus Newman [1], the “effect on macromolecular synthesis” value was “Several key biosynthetic processes were simultaneously inhibited”. In addition, the MIC with S. aureus Newman [8] amounted to 6.25 µg/mL (≈ 19.3 µM). For the same compound, in the experiment with S. aureus Newman [4], the “effect on membrane potential” value is “dissipated the membrane potential”.
Consider `CCCCCCOc1ccccc1C1CC(=O)c2ccc(O)cc2O1` (stereo not drawn) [Compound 8j, 2-(2-(Hexyloxy)phenyl)-7-hydroxychroman-4-one], for which the values for the half-inhibitory concentration (IC50) against E. coli topoisomerase IV and against E. coli topoisomerase I were more than 1000 µM and more than 500 µM, respectively.
On the same counts, the results for `CCCCCCCCOc1ccccc1C1CC(=O)c2ccc(O)cc2O1` (stereo not drawn) [Compound 8k, 7-Hydroxy-2-(2-(octyloxy)phenyl)chroman-4-one] are more than 1000 µM and more than 500 µM.
As for `O=C(O)c1cn(C2CC2)c2cc(N3CCNCC3)c(F)cc2c1=O` [ciprofloxacin], in the experiment on S. aureus Newman [8], the MIC was 0.25 µg/mL (≈ 0.754 µM).
Same read-out and setting: next, `CC[C@H]1OC(=O)[C@H](C)[C@@H](O[C@H]2C[C@@](C)(OC)[C@@H](O)[C@H](C)O2)[C@H](C)[C@@H](O[C@@H]2O[C@H](C)C[C@H](N(C)C)[C@H]2O)[C@](C)(O)C[C@@H](C)C(=O)[C@H](C)[C@@H](O)[C@]1(C)O` [erythromycin]: 0.78 µg/mL (≈ 1.06 µM).
`C/C(=C\C(=O)OCCCCCCCCC(=O)O)C[C@@H]1OC[C@H](C[C@@H]2O[C@H]2[C@@H](C)[C@H](C)O)[C@@H](O)[C@H]1O` [mupirocin, reference compound]: the “type of killing (bactericidal / bacteriostatic)” value with S. aureus Newman [5] is “either bacteriostatic or slowly bactericidal”.
Take `CN[C@H](CC(C)C)C(=O)N[C@H]1C(=O)N[C@@H](CC(N)=O)C(=O)N[C@H]2C(=O)N[C@H]3C(=O)N[C@H](C(=O)N[C@H](C(=O)O)c4cc(O)cc(O)c4-c4cc3ccc4O)[C@H](O)c3ccc(c(Cl)c3)Oc3cc2cc(c3O[C@@H]2O[C@H](CO)[C@@H](O)[C@H](O)[C@H]2O[C@H]2C[C@](C)(N)[C@H](O)[C@H](C)O2)Oc2ccc(cc2Cl)[C@H]1O` [vancomycin, reference compound]: in the experiment on S. aureus Newman [5], the “type of killing (bactericidal / bacteriostatic)” value is on record as “either bacteriostatic or slowly bactericidal”. Further, the “effect on membrane potential” value in the experiment on S. aureus Newman [4] is reported as “failed to affect the membrane potential”.
